Source: ChEMBL document CHEMBL1806389, “Synthesis, in vitro and in vivo evaluation of fluorine-18 labelled FE-GW405833 as a PET tracer for type 2 cannabinoid receptor imaging” (Bioorg Med Chem, 2011)
pEC50, pKi: −log10 of the molar value. Where “and” joins values, the source holds several entries; their conditions need not be identical. Identical values can stand only once. Calls of active or inactive are those of the source. No cut-off for these calls is given here.

Tests used:
Brain [1] = assay: Biodistribution in Wistar rat brain after 60 mins; type: ADME, organism-based; details: in vivo, 1 h
Striatum [2] = assay: In vivo binding affinity to human CB2 receptor D80N mutant expressed in Fisher rat right striatum at 37 MBq, iv after 60 mins by microPET study relative to left striatum; type: functional
Procedure, shortened: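 Normal 8-week-old Fisher rat received stereotactic AAV2/7-eGFP-T2A-hCB2R(D80N) vector in the right striatum and a control eGFP vector in the left striatum. Scanned 34 days later under 3% isoflurane in 2.0 L/min oxygen. Dynamic microPET started immediately after IV injection of about 37 MBq tracer. Images spatially normalized to stereotactic space; striatal time-activity curves from predefined volumes of interest.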

[3] = Octanol-phosphate buffer partition coefficient, log D of the compound at pH 7.4; type: physicochemical
Procedure, shortened: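 Radiolabelled tracer partitioned between 1-octanol and 0.025 M phosphate buffer pH 7.4; log D from distribution of radioactivity.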

Cannabinoid receptor 1 = Cannabinoid receptor 1 (Homo sapiens, UniProt P21554); assay: Displacement of [3H]-SR141716A from human CB1 receptor expressed in CHO cells after 1 hrs by beta counting; type: cell-based
Sequence of Cannabinoid receptor 1 (P21554 whole entry): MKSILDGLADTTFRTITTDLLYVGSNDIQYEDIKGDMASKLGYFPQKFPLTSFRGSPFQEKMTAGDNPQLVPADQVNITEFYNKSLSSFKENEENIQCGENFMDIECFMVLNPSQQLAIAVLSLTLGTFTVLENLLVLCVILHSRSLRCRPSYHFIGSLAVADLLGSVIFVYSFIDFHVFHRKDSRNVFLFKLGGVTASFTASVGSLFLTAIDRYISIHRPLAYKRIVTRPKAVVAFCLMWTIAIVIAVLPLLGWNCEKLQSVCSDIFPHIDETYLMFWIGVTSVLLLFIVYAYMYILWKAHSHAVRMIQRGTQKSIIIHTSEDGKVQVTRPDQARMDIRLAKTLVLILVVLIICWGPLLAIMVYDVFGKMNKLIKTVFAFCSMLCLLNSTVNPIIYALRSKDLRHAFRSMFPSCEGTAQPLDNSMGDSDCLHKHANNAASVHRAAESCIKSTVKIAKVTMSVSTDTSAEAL

Cannabinoid receptor 2 [4] = molecular target: T1, Cannabinoid receptor 2 (Homo sapiens, UniProt P34972); assay: Displacement of [3H]-CP55940 from human CB2 receptor expressed in CHO cells after 1 hrs by beta counting; type: cell-based
T1 sequence (P34972 whole entry): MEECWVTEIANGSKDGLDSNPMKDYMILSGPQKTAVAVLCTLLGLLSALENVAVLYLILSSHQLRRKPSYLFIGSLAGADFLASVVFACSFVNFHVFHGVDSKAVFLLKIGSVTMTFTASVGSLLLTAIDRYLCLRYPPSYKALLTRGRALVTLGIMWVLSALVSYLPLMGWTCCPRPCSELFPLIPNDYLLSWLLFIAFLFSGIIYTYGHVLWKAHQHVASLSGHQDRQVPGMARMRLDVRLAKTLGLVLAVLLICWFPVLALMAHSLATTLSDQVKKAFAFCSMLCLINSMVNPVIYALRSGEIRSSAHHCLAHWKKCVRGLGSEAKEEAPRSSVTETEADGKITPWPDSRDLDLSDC

Cannabinoid receptor 2 [5] = molecular target: T1, Cannabinoid receptor 2; assay: Inverse agonist activity at human CB2 receptor expressed in CHO cells assessed as effect on [35S]-GTPgammaS binding after 1 hrs by beta counting; type: functional, cell-based
Kidney [6] = assay: Biodistribution in NMRI mouse kidney at 6 MBq/ml, iv after 2 mins by gamma counting; type: ADME, organism-based; details: in vivo
Procedure, shortened: (§1)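 Tracer formulated in saline at about 6 MBq/ml (diluted HPLC-purified product); 100 µl given into a tail vein. Mice killed by decapitation at 2 or 60 min p.i.; organs, body parts and blood dissected, weighed and gamma-counted. Values as %ID (cpm in organ/total cpm recovered), %ID/g, or SUV. Total blood mass taken as 7% of body mass. Mean SD, n = 4 per time point.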

Kidney [7] = assay: Biodistribution in NMRI mouse kidney at 6 MBq/ml, iv after 60 mins by gamma counting; type: ADME, organism-based; details: in vivo, 1 h; procedure, shortened: as §1
[8] = Biodistribution in NMRI mouse urine at 6 MBq/ml, iv after 2 mins by gamma counting; type: ADME, organism-based; details: in vivo; procedure, shortened: as §1
[9] = Biodistribution in NMRI mouse urine at 6 MBq/ml, iv after 60 mins by gamma counting; type: ADME, organism-based; details: in vivo, 1 h; procedure, shortened: as §1
Liver [10] = assay: Biodistribution in NMRI mouse liver at 6 MBq/ml, iv after 2 mins by gamma counting; type: ADME, organism-based; details: in vivo; procedure, shortened: as §1
Liver [11] = assay: Biodistribution in NMRI mouse liver at 6 MBq/ml, iv after 60 mins by gamma counting; type: ADME, organism-based; details: in vivo, 1 h; procedure, shortened: as §1
Spleen [12] = assay: Biodistribution in NMRI mouse spleen at 6 MBq/ml, iv after 2 mins by gamma counting; type: ADME, organism-based; details: in vivo; procedure, shortened: as §1
Spleen [13] = assay: Biodistribution in NMRI mouse spleen at 6 MBq/ml, iv after 60 mins by gamma counting; type: ADME, organism-based; details: in vivo, 1 h; procedure, shortened: as §1
Pancreas [14] = assay: Biodistribution in NMRI mouse pancreas at 6 MBq/ml, iv after 2 mins by gamma counting; type: ADME, organism-based; details: in vivo; procedure, shortened: as §1
Pancreas [15] = assay: Biodistribution in NMRI mouse pancreas at 6 MBq/ml, iv after 60 mins by gamma counting; type: ADME, organism-based; details: in vivo, 1 h; procedure, shortened: as §1
Lung [16] = assay: Biodistribution in NMRI mouse lungs at 6 MBq/ml, iv after 2 mins by gamma counting; type: ADME, organism-based; details: in vivo; procedure, shortened: as §1
Lung [17] = assay: Biodistribution in NMRI mouse lungs at 6 MBq/ml, iv after 60 mins by gamma counting; type: ADME, organism-based; details: in vivo, 1 h; procedure, shortened: as §1
Heart [18] = assay: Biodistribution in NMRI mouse heart at 6 MBq/ml, iv after 2 mins by gamma counting; type: ADME, organism-based; details: in vivo; procedure, shortened: as §1
Heart [19] = assay: Biodistribution in NMRI mouse heart at 6 MBq/ml, iv after 60 mins by gamma counting; type: ADME, organism-based; details: in vivo, 1 h; procedure, shortened: as §1
Intestine [20] = assay: Biodistribution in NMRI mouse intestine at 6 MBq/ml, iv after 2 mins by gamma counting; type: ADME, organism-based; details: in vivo; procedure, shortened: as §1
Intestine [21] = assay: Biodistribution in NMRI mouse intestine at 6 MBq/ml, iv after 60 mins by gamma counting; type: ADME, organism-based; details: in vivo, 1 h; procedure, shortened: as §1
Stomach [22] = assay: Biodistribution in NMRI mouse stomach at 6 MBq/ml, iv after 2 mins by gamma counting; type: ADME, organism-based; details: in vivo; procedure, shortened: as §1
Stomach [23] = assay: Biodistribution in NMRI mouse stomach at 6 MBq/ml, iv after 60 mins by gamma counting; type: ADME, organism-based; details: in vivo, 1 h; procedure, shortened: as §1
Blood [24] = assay: Biodistribution in NMRI mouse blood at 6 MBq/ml, iv after 2 mins by gamma counting; type: ADME, organism-based; details: in vivo; procedure, shortened: as §1
Blood [25] = assay: Biodistribution in NMRI mouse blood at 6 MBq/ml, iv after 60 mins by gamma counting; type: ADME, organism-based; details: in vivo, 1 h; procedure, shortened: as §1
Brain [26] = assay: Biodistribution in NMRI mouse brain at 6 MBq/ml, iv after 2 mins by gamma counting; type: ADME, organism-based; details: in vivo; procedure, shortened: as §1
Brain [27] = assay: Biodistribution in NMRI mouse brain at 6 MBq/ml, iv after 60 mins by gamma counting; type: ADME, organism-based; details: in vivo, 1 h; procedure, shortened: as §1
[28] = Metabolic stability in NMRI mouse plasma at 6 MBq/ml, iv after 2 mins by HPLC analysis; type: ADME, organism-based; details: read-out: Stability
Procedure, shortened: (§2)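 Normal NMRI mice were given the tracer IV, and plasma and brain were sampled at 2, 10 or 30 min. The percentage of intact tracer was measured by reversed-phase HPLC with 0.05 M ammonium acetate pH 6.9/acetonitrile eluent, 30/70 for plasma and 40/60 for brain, at 1 ml/min.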

[29] = Metabolic stability in NMRI mouse plasma at 6 MBq/ml, iv after 10 mins by HPLC analysis; type: ADME, organism-based; details: read-out: Stability; procedure, shortened: as §2
[30] = Metabolic stability in NMRI mouse plasma at 6 MBq/ml, iv after 30 mins by HPLC analysis; type: ADME, organism-based; details: read-out: Stability; procedure, shortened: as §2
[31] = Metabolic stability in NMRI mouse brain at 6 MBq/ml, iv after 2 mins by HPLC analysis; type: ADME, organism-based; details: read-out: Stability; procedure, shortened: as §2
[32] = Metabolic stability in NMRI mouse brain at 6 MBq/ml, iv after 10 mins by HPLC analysis; type: ADME, organism-based; details: read-out: Stability; procedure, shortened: as §2
[33] = Metabolic stability in NMRI mouse brain at 6 MBq/ml, iv after 30 mins by HPLC analysis; type: ADME, organism-based; details: read-out: Stability; procedure, shortened: as §2
Striatum [34] = assay: In vivo binding affinity to human CB2 receptor D80N mutant expressed in Fisher rat […] at 37 MBq, iv after up to 60 mins by microPET study; type: functional, organism-based; details: 37 M, tested as the 18F-labelled form
Cannabinoid receptor 2 [35] = molecular target: T1, Cannabinoid receptor 2; assay: Inverse agonist activity at human CB2 receptor expressed in CHO cells assessed as effect on [35S]-GTPgammaS binding after 1 hrs by beta counting relative to control; type: functional, cell-based; details: tested as the 18F-labelled form

Cc1c(CCN2CCOCC2)c2cc(O[11CH3])ccc2n1C(=O)c1cccc(Cl)c1Cl
Drug uptake (Brain [1]): 0.1 %ID
Ratio (Striatum [2]): 1.6

Cc1c(CCN2CCOCC2)c2cc(OCC[18F])ccc2n1C(=O)c1cccc(Cl)c1Cl
logD [3]: 2.8
pKi (Cannabinoid receptor 1): 5.00
pKi (Cannabinoid receptor 2 [4]): 7.57
pEC50 (Cannabinoid receptor 2 [5]): 7.75
Drug uptake (Kidney [6]): 9.8 %ID and 15.8 % ID/g
SUV (Kidney [6]): 5.5
Drug uptake (Kidney [7]): 2.2 %ID and 3.4 % ID/g
SUV (Kidney [7]): 1.2
Drug uptake [8]: 0.1 %ID
Drug uptake [9]: 1.4 %ID
Drug uptake (Liver [10]): 47.4 %ID and 26.3 % ID/g
SUV (Liver [10]): 9.1
Drug uptake (Liver [11]): 23.7 %ID and 11.4 % ID/g
SUV (Liver [11]): 4
SUV (Spleen [12]): 3.3
SUV (Spleen [13]): 1.1
SUV (Pancreas [14]): 1.2
SUV (Pancreas [15]): 0.8
SUV (Lung [16]): 4.5
SUV (Lung [17]): 0.8
SUV (Heart [18]): 2.7
SUV (Heart [19]): 0.7
Drug uptake (Intestine [20]): 8.9 %ID
Drug uptake (Intestine [21]): 35.7 %ID
Drug uptake (Stomach [22]): 1.3 %ID
Drug uptake (Stomach [23]): 1.8 %ID
Drug uptake (Blood [24]): 4.5 %ID and 1.9 % ID/g
SUV (Blood [24]): 0.6
Drug uptake (Blood [25]): 5 %ID and 2.1 % ID/g
SUV (Blood [25]): 0.7
Drug uptake (Brain [26]): 1.3 %ID and 2.9 % ID/g
SUV (Brain [26]): 1
Drug uptake (Brain [27]): 0.7 %ID and 1.6 % ID/g
SUV (Brain [27]): 0.6
remaining at 2 min [28]: 84%
remaining at 10 min [29]: 52%
remaining at 0.5 h [30]: 12%
remaining at 2 min [31]: 95%
remaining at 10 min [32]: 79%
remaining at 0.5 h [33]: 48%

Cc1c(CCN2CCOCC2)c2cc(OCCF)ccc2n1C(=O)c1cccc(Cl)c1Cl
Activity (Striatum [34]): Active
Emax (Cannabinoid receptor 2 [35]): -82%
